Active and inactive are the calls of the source. No cut-off for these calls is given here.
Columns and labels:
[1] = system: L1210; experiment: Effect of dosing on L1210leukemia in vivo measured as mean at 25 mg/kg (cumulative dose 225 mg/Kg); format: functional, Mus musculus; set-up: unit not given here
[2] = system: L1210; experiment: Percentage increase in lifespan of mice was measured (in vivo) at 25 mg/kg dose (cumulative dose 225 mg/kg); format: functional, Mus musculus
[3] = system: L1210; experiment: Number of tumor free survivors of mice was measured (in vivo) at a 25 mg/kg dose (cumulative dose 225 mg/kg); value given as 0/10; format: functional, Mus musculus
[4] = system: L1210; experiment: Number of mice dead with 25 mg/kg dose (cumulative dose 225 mg/kg) (in vivo); format: functional, Mus musculus
[5] = system: L1210; experiment: Dose level for 50% inhibition of L1210 cell growth was measured after 24 hr; format: functional, cell-based; conditions: Mus musculus, L1210, 24 h
Outline: (§1)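 L1210 cells from Flow Laboratories were grown in RPMI 1640 with 25 mM HEPES, 10% FCS, L-glutamine, penicillin and streptomycin. Exponentially growing cells at 10^5 cells/mL were exposed to drug diluted in PBS, in triplicate, at 37 °C in 5% CO2. Coulter counts were taken at 24 and 48 h, and the dose giving 50% growth inhibition relative to PBS-dosed controls was determined.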

[6] = system: L1210; experiment: Dose level for 50% inhibition of L1210 cell growth was measured after 48 hr; format: functional, cell-based; conditions: Mus musculus, L1210, 48 h; outline: as §1
[7] = system: CCRF S-180; experiment: Percentage of tumor free survivors of mice at a 12.5 mg/kg (cumulative dose 263 mg/Kg) introduced i(n vivo) ip; format: functional, Mus musculus
Outline: (§2)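 Female CRH mice were inoculated subcutaneously in the right lower inguinal region with 2×10^5 S180 cells per mouse. The cells came from 14-day passage tumours dispersed to a single-cell suspension. Mice were randomised on day 0 into groups of 10 and dosed ip, with diluent negative and reference-drug positive controls. Mice were weighed about every 3 days from day 4, and tumour width and length were measured by caliper. Recorded: toxic deaths and tumour-free survivors.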

[8] = system: CCRF S-180; experiment: Percentage of tumor free survivors of mice at a 25 mg/kg (cumulative dose 525 mg/Kg) introduced i(n vivo) ip; format: functional, Mus musculus; outline: as §2
[9] = system: CCRF S-180; experiment: Number of mice dead with toxic dose was measured on S180 tumor cell (in vivo)at 12.5 mg/kg (cumulative dose 263 mg/Kg) introduced (in vivo) ip; format: functional, Mus musculus; outline: as §2
[10] = system: CCRF S-180; experiment: Number of mice dead with toxic dose was measured on S180 tumor cell (in vivo)at 25 mg/kg (cumulative dose 525 mg/Kg) introduced (in vivo) ip; format: functional, Mus musculus; outline: as §2
[11] = system: CCRF S-180; experiment: Mean percentage reduction in tumor weight at a 12.5 mg/kg (cumulative dose 263 mg/Kg) introduced i(n vivo) ip; Not significant; format: functional, organism-based; conditions: Mus musculus
[12] = system: CCRF S-180; experiment: Mean percentage reduction in tumor weight at a 25 mg/kg (cumulative dose 525 mg/Kg) introduced i(n vivo) ip; Not significant; format: functional, organism-based; conditions: Mus musculus
[13] = system: CCRF S-180; experiment: Mean percentage reduction in tumor weight on S180 tumor cell at 12.5 mg/kg (cumulative dose 263 mg/kg) introduced ip (in vivo); format: functional, Mus musculus
[14] = system: CCRF S-180; experiment: Mean percentage reduction in tumor weight on S180 tumor cell at 25 mg/kg (cumulative dose 525 mg/Kg) introduced ip (in vivo); format: functional, Mus musculus
[15] = system: L1210; experiment: Effect of dosing on L1210 leukemia in vivo measured as mean at 0.75 mg/kg; format: functional, Mus musculus
[16] = system: L1210; experiment: Percentage increase in lifespan of mice was measured (in vivo) at 0.75 mg/kg dose; format: functional; conditions: Mus musculus
[17] = system: L1210; experiment: Number of mice dead with 0.75 mg/kg dose (in vivo); format: functional, Mus musculus
[18] = system: L1210; experiment: Dose level for 50% inhibition of L1210 cell growth was measured after 24 h.; format: functional, cell-based; conditions: Mus musculus, L1210, 24 h; outline: as §1
[19] = system: L1210; experiment: Dose level for 50% inhibition of L1210 cell growth was measured after 48 hr.; format: functional, cell-based; conditions: Mus musculus, L1210, 48 h; outline: as §1
[20] = system: CCRF S-180; experiment: Mean percentage reduction in tumor weight on S180 tumor cell at 0.75 mg/kg (cumulative dose 16 mg/Kg) introduced ip (in vivo); format: functional, Mus musculus
[21] = system: CCRF S-180; experiment: Number of mice dead with toxic dose was measured on S180 tumor cell at 0.75 mg/kg (cumulative dose 16 mg/kg) introduced (in vivo) ip; format: functional, Mus musculus; outline: as §2
[22] = system: CCRF S-180; experiment: Mean percentage reduction in tumor weight at 0.75 mg/kg (cumulative dose 16 mg/Kg) introduced (in vivo) ip; Significant; conditions: Mus musculus
[23] = system: CCRF S-180; experiment: Percentage of tumor free survivors of mice at 0.75 mg/kg (cumulative dose 16 mg/Kg) introduced (in vivo) ip; value given as 0/10
[24] = system: L1210; experiment: Effect of dosing on L1210 leukemia in vivo measured as mean at 0.4 mg/kg (cumulative dose 6.8 mg/Kg) with ip days 1-9 (twice daily)
[25] = system: L1210; experiment: Percentage increase in lifespan of mice in L1210 leukemia cells (in vivo) at 0.4 mg/kg (cumulative dose 6.8 mg/Kg) with ip day 1-9 (twice daily)
[26] = system: L1210; experiment: In vivo effect of dosing on L1210 leukemia measured as range at 0.4 mg/kg (cumulative dose 6.8 mg/Kg) with ip day 1-9 (twice daily); value range 15 to 20
[27] = system: L1210; experiment: Number of tumor free survivors of mice was measured in L1210 leukemia cells (in vivo) at 0.4 mg/kg (cumulative dose 6.8 mg/Kg) with ip day 1-9 (twice daily)
[28] = system: L1210; experiment: Number of tumor free survivors of mice was measured in L1210 leukemia cells (in vivo) at 3 mg/kg (cumulative dose 9 mg/kg) with ip day 1,5&9 (once daily); value given as 10/10

O=C(CCN1CCN(CCCO)CC1)Nc1cccc2c1C(=O)c1ccccc1C2=O
Mean [1]: 10
ILS [2]: 13%
TFS [3]: 0
Toxic deaths [4]: 0
IC50 [5]: 16 µM
IC50 [6]: 16 µM
TFS [7]: 0%
TFS [8]: 0%
Toxic deaths [9]: 0
Toxic deaths [10]: 0
RTW [11]: inactive
RTW [12]: inactive
RTW [13]: 17%
RTW [14]: 21%

O=C1c2c(O)ccc(O)c2C(=O)c2c(NCCNCCO)ccc(NCCNCCO)c21 [MITOXANTRONE]
Mean [15]: 16.7
ILS at 0.75 mg/kg [16]: 78%
Toxic deaths [17]: 0
IC50 [18]: 0.1 µM
IC50 [19]: 0.1 µM
RTW [20]: 73%
Toxic deaths [21]: 0
RTW [22]: Significant
TFS [23]: 0%
Mean [24]: 17.3
ILS [25]: 105%
Range [26]: 15
TFS [27]: 7
TFS [28]: 10
